Screening results from PubChem BioAssay.
Shown are actives, neighbours in structure and some others; about 3.6% of the full set was active somewhere.
Yeast life ext: extends the lifespan of yeast; S. cerevisiae growth with nicotinamide, OD615; deaD strain in restrictive glucose medium; inhibition of the nicotinamide effect, % at 10 µM; hit rate 0.68% among 130,000; AID 775;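 active = inhibition above a set limit, placed 3 SD over the median of all compounds, cut at about 26% in these data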;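 note: 0% = nicotinamide-treated wells and 100% = cells grown without nicotinamide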
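Measured by: optical density (absorbance) at 615 nm; System: modified budding yeast, DeaD strain; Medium: restrictive CSMM-D dextrose medium; Timing: 4 h preincubation then 48 h treatment at 30 °C.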
Phagocyt inh: macrophage phagocytosis inhibition; J774A.1 macrophage IgG-bead phagocytosis, imaging; AID 1029; inhibition, % at 5 µM; hit rate 0.07% among 110,000;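 active = inhibition above the mean of the plate negative controls plus 5 SD, cut at about 13% in these data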;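 note: phagocytic index as fraction of beads internalized from green versus red external bead signal; plate controls were DMSO negative control for no effect and cytochalasin-D positive control for full effect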
Measles CPE: protection of cells from measles virus. Measles virus-infected cells, CPE protection, absorbance. protection (pct of control), % at 4 µM. hit rate 1.5% among 140,000; in the data active = protection mostly above about 24%, no sharp cut-off; inactive = mostly below about 26%
RAM inhibit: yeast RAM network inhibition. inhibition, % at 50 µM. hit rate 1.8% among 190,000. S. cerevisiae dse1pr::URA3 reporter, 5-FOA growth OD615, 2 d; analog-sensitive cbk1-as2 kinase mutant strain;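 active = inhibition above a set limit, 3 SD over mean compound inhibition, cut at about 8.4% in these data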;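 note: 0% = DMSO-only wells with no growth and 100% = 10 µM 1-NA-PP1 full growth; inhibition rescues growth on 5-FOA so higher OD means more RAM inhibition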
BB579 growth dn: reduces growth of yeast BB579 in restrictive medium | S. cerevisiae BB579 growth, OD615, 48 h | inhibition, % at 10 µM | hit rate 0.51% among 140,000;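 active = inhibition above a set limit, 3 SD over the mean compound inhibition, cut at about 44% in these data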
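Detection: OD615 turbidity measurement; Material: Saccharomyces cerevisiae DeaD strain BB579, replicative lifespan model yeast; Timing: 48 h exposure, 30 °C; Doses: single 10 µM dose; Medium: CSMM-D restrictive synthetic medium containing dextrose (glucose); Controls: amphotericin B at 10 µg/mL as positive control.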
Starred values were filed as active, the others as inactive; nt = no result shown.

SMILES	Yeast life ext	Phagocyt inh	Measles CPE	RAM inhibit	BB579 growth dn
Clc1ccc(CN(CC2CCCO2)C(c2cccs2)c2nnnn2C2CCCC2)cc1 (stereo not given)	-12.7	nt	7.6	11.2*	-33.3
Cc1cc(C(=O)N/N=C/c2cccn2C)no1	-6.8	-5.6	43.3*	0.5	-10.3
CCCCOc1ccc(-c2cc(C(F)(F)F)c(C#N)c(SCC(=O)O)n2)cc1	nt	nt	nt	8.4*	nt
COc1ccc(C(=O)NCc2ccc3c(c2)OCO3)cc1S(=O)(=O)N(C)Cc1ccccc1	3.1	nt	2.8	9.6*	-34.6
COC(=O)/C(=N/Nc1ccccc1C)Sc1nnc(C(O)c2ccccc2)n1-c1ccccc1 (stereo not given)	5.3	-6.0	3.8	8.8*	-31.9
Cc1ccccc1OCc1nc2c3c(ncn2n1)-c1ccccc1CC31CCCC1	1.1	-7.3	12.1	11.2*	-20.0
CC(/C=C1\SC(=S)N(CC(=O)N2CCN(c3ccccc3)CC2)C1=O)=C\c1ccccc1	4.6	-1.9	10.6	9.8*	-39.2
Cc1cc(C)c(C)c(/C=C(/C#N)C(N)=S)c1C	-19.5	3.5	4.3	1.2	-58.4
CC(C)CC(=O)OCC(=O)Nc1ccccc1Sc1ccccc1	2.8	-6.5	24.6	1.3	-18.7
COC(=O)c1sc2ccccc2c1N	-13.8	2.6	11.8	1.4	9.5
O=C(CN(Cc1cccs1)C(=O)c1csnn1)NC1CCCC1	nt	nt	26.2	1.0	-17.9
Cc1c(-c2ccncc2)oc2ccc(Br)cc2c1=O	nt	nt	nt	1.5	nt
Oc1ccc2ccccc2c1N=Nc1ccccn1	-7.4	-0.7	1.1	1.1	90.4*
COc1ccc(OCCCn2c(=O)oc3ccccc32)cc1	nt	nt	29.8	-1.3	-31.1
Cc1cc(C(=O)OCC(=O)NCc2ccco2)c(C)n1-c1ccc(F)cc1	-2.7	10.5	7.5	0.7	-32.0
CCc1nnc(NC(=O)CSc2nnc(Cc3ccccc3)n2-c2ccccc2)s1	-3.9	-0.3	12.5	1.9	-31.4
CNc1cc(CSC)nc(SCc2ccc(Cl)cc2Cl)n1	-5.0	-0.1	26.4*	-1.6	11.1
O=C(Nc1ccccc1Cl)ON=C1c2ccccc2-c2ccccc21	-15.0	nt	4.1	-0.4	-10.5
CCN(c1cccc(C)c1)S(=O)(=O)c1ccc2c3c(cccc13)C(=O)N2	nt	nt	6.2	8.5*	-14.9
Nc1ccc(C(=O)OCC(=O)Nc2ccc3c(c2)OCO3)cc1[N+](=O)[O-]	-0.9	-3.7	1.8	5.0	98.4*
CCC(C)NC(=O)COc1ccc(OCc2ccccc2)cc1 (stereo not given)	nt	nt	nt	1.2	nt
O=S(=O)(NCC1NCCc2ccccc21)c1ccccc1 (stereo not given)	nt	nt	nt	0.0	nt
CCOC(=O)/C(C#N)=C1/C=CN(C)C(C)=N1	-10.2	1.2	28.7*	0.7	14.3
O=C(CCSc1nc(-c2ccc3c(c2)OCO3)cc(C(F)(F)F)n1)NCc1ccco1	-4.0	0.5	10.1	9.7*	-73.2
O=C(COC(=O)c1cc(-c2cccs2)nc2ccccc12)NCc1ccco1	-12.7	-0.2	9.2	7.5	-97.3
SMILES	Yeast life ext	Phagocyt inh	Measles CPE	RAM inhibit	BB579 growth dn
O=C(Nc1ccccn1)c1ccc(Cl)c([N+](=O)[O-])c1	nt	nt	nt	1.1	nt
CN1CCS/C1=C/C=C1/SC(=S)N(Cc2ccccc2)C1=O	0.8	-9.5	21.1	9.6*	-6.3
O=C(NN1CCOCC1)c1cc(-c2cccc(Cl)c2)nc2ccccc12	-19.8	nt	42.6*	1.3	-23.6
O=C1CCCN1CCCNc1ncnc2sccc12	nt	nt	nt	1.7	nt
CC(=O)Nc1ccc(Nc2cc(C)nc3c(-c4ccccc4)c(C)nn23)cc1	-6.8	nt	93.0*	0.1	2.7
COc1ccc(OC)c(C2C=C(C34CC5CC(CC(C5)C3)C4)NC(=S)N2)c1 (stereo not given)	-0.1	-5.8	34.5*	4.6	-28.0
C[C@@H](C(=O)NCc1ccccc1)[C@H]1C[C@]1(C)[C@H](NC(=O)OCc1ccccc1)c1ccccc1	3.3	nt	19.1	9.5*	-16.4
COc1cccc(C2C3=C(CC(C)(C)CC3=O)Nc3cc4c(cc32)OCO4)c1 (stereo not given)	-6.5	nt	11.6	3.0	-12.9
N#Cc1nc(COc2ccccc2)oc1N1CCCCC1	-6.4	-0.1	6.1	-0.5	2.7
CCOc1ccc(-n2cc(-c3ccccc3)c3c(SC(C)C(=O)OC)ncnc32)cc1 (stereo not given)	6.1	-2.3	19.2*	4.9	-37.1
CCOCC(=O)Nc1nc2c(s1)C(=O)CC(C)(C)C2	-13.0	2.4	22.6	1.7	45.0*
O=C(Nc1ccc2c(c1)OCCO2)c1ccc(Cl)c([N+](=O)[O-])c1	-7.6	-2.7	20.2*	2.2	-26.0
CSC[C@@H]1NC(=S)N(c2ccc(C)cc2)C1=O	30.9*	-2.8	12.8	1.3	8.6
COc1cc(CNC2CCCC2)cc(Br)c1OCC(=O)Nc1ccccc1C	nt	nt	nt	0.3	nt
O=C(COC(=O)/C=C/c1ccc(S(=O)(=O)N2CCOCC2)cc1)NC1CCCCCCC1	nt	nt	nt	1.8	nt
CCc1cc2c(nc1CC)CCN(CC/C(C)=N/O[C@@H](C)c1cc(-c3c(C)cc(C)cc3C)no1)C2	-1.8	nt	24.5*	-0.7	-14.1
O=C(CSCc1c(Cl)cccc1Cl)Nc1ccc2c(c1)OCCO2	-2.0	-9.2	5.2	7.4	-11.5
O=C(NCCN1C(=O)S/C(=C\c2cccs2)C1=O)[C@H](Cc1ccccc1)N1C(=O)c2ccccc2C1=O	-0.3	-4.2	5.2	6.7	-30.3
Cc1nn(-c2ccccc2)c(N2CCCC2)c1/C=N/NC(=O)c1ccccc1O	-5.2	0.7	4.2	0.5	-34.6
c1ccc(-c2n[nH]c3c2CCC3)cc1	-7.0	2.5	17.3	1.4	12.2
Cc1c(NC2=C(Cl)C(=O)N(c3ccccc3Cl)C2=O)c(=O)n(-c2ccccc2)n1C	-0.4	-2.7	5.1	3.6	-47.6
COc1cc2cc(CN(Cc3cccs3)C(=S)Nc3ccc(C)cc3)c(=O)[nH]c2cc1OC	6.0	0.0	30.4*	7.1	-12.7
Nc1nc(SCc2ccc(Cl)cc2Cl)n[nH]1	-7.5	-2.7	4.5	-1.4	-45.7
O=C(/C=C/c1cccc(F)c1)N1CCN(c2ncccn2)CC1	nt	nt	nt	-0.4	nt
COc1ccc(S(=O)(=O)Nc2ccccc2OC)cc1NC(=O)CC1CC2CCC1C2 (stereo not given)	3.8	nt	4.9	3.5	-30.9
SMILES	Yeast life ext	Phagocyt inh	Measles CPE	RAM inhibit	BB579 growth dn
CCOc1nc(C)cc(C)c1S(=O)(=O)c1ccc(Cl)cc1	nt	nt	nt	8.7*	nt
CCCCOc1ccc(C(=O)NNC(=S)NC(=O)CC)cc1	-1.9	-5.2	12.8	-0.1	48.4*
Cc1ccc(-c2nc(Cl)nc3ccccc23)cc1	nt	nt	nt	0.0	nt
C/C(=N/NC(=O)C(O)(c1ccccc1)c1ccccc1)c1ccc([N+](=O)[O-])o1	nt	nt	nt	-1.7	nt
Cc1ccc(S(=O)(=O)N(C)c2ccccc2C(=O)NC2CCCC2)cc1	4.8	-2.3	8.8	-0.3	-20.1
O=C(CCCCn1c(=O)c2ccccc2n(CC(=O)NC2CCCC2)c1=O)NC1CCCC1	1.0	nt	87.6*	0.0	-21.4
